# From ChEMBL document CHEMBL4513216, “Probing the Open Global Health Chemical Diversity Library for Multistage-Active Starting Points for Next-Generation Antimalarials” (ACS Infect Dis, 2020)
# Test: Toxicity liver stage against HepG2, at 10uM
# Type: cell-based
# Design: test concentration 10 uM, cell line HepG2-A16-CD81EGFP
# Conditions: human, HepG2-A16-CD81EGFP cells; read-out: INHIBITION
# In short: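 Uninfected HepG2-A16-CD81EGFP cells, 3 × 10^3 per well, 1536-well, plated on prespotted compound at 10 μM final, parasite-free screening media added to match infected plates; puromycin 10 μM positive, DMSO 0.5% negative; run in parallel with 48 h PbLuc assay at 37 °C, 5% CO2; viability by CellTiter-Glo luminescence, normalized to controls.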
row,Compound,cytotoxicity at 10 µM [%]
1,CCN(CC)S(=O)(=O)c1cc(Br)ccc1OC,0.58
2,Cc1ccc(CN2CC[C@H](c3nnc(-c4ccco4)o3)C2)cc1,-2.25
3,Cc1cccc2c1nc1n2[C@@H](CNC(=O)Cc2ccccc2)COC1,-5.12
4,COCCN1C[C@H]2CN(C(=O)NC(C)C)CCN2C1=O,2.6
5,COCC(=O)N1CCN(S(=O)(=O)c2ccccc2)[C@@H](C(=O)OC)C1,1.03
6,COC(=O)c1cccc2nc([C@H]3CCN(Cc4ccccc4C)C3)oc12,8.36
7,CSCC(C)(O)CNS(=O)(=O)c1cccc(Cl)c1 (stereo not drawn),-0.396
8,Cn1nc(CNC(=O)C2CCC2)cc1C1CC1,-4.31
9,O=C(Cc1ccc(F)cc1)N1C[C@H]2CCN[C@H]2C1,2.26
10,O=C(CC1CC1)N1CCC2(CC1)CN(CCn1cccn1)C(=O)CO2,1.75
11,COC[C@H]1CC[C@H]2[C@H](CCN2S(=O)(=O)Cc2ccccc2)O1,8.25
12,Cc1ncnc2c1CCN(C(=O)c1ccsc1)CC2,-0.443
13,CCN(CC)CC1CN(Cc2ccco2)Cc2nccn2C1 (stereo not drawn),-139
14,COCCN(Cc1ccoc1)C(=O)c1ccccc1Cl,9.12
15,CNC(=O)[C@@]12CCC3(CCN(S(C)(=O)=O)CC3)[C@@H]1CN(S(C)(=O)=O)C2,-16.1
16,CCn1cc(Br)c(C(=O)NCc2ccc(F)cc2)n1,-3.01
17,COCCCNC(=O)C(C)n1cc(Br)cn1 (stereo not drawn),12.2
18,Cc1cc2[nH]c(O)nc2cc1NCc1ccccc1,16
19,Cc1cc(C(=O)N(C)Cc2cccs2)nc(N2CCCC2)n1,7.85
20,CC1CCC(NC(=O)c2nn(C)cc2I)CC1 (stereo not drawn),11.8
21,CCN(CC)C(=O)c1nnn(Cc2ccccc2)c1OC,10.3
22,CNc1nc(C)c(C(=O)NCC(C)(C)N2CCCCC2)s1,2.79
23,CC(C)c1[nH]c2ncccc2c1CN1CCN(S(=O)(=O)N(C)C)CC1,3.33

row,Compound,cytotoxicity at 10 µM [%]
1,CN(C)S(=O)(=O)N1CCC(c2ccncc2)CC1,-27.6
2,c1ccc(N2CCOC(Cc3cccnc3)C2)cc1 (stereo not drawn),-26.3
3,CCn1cc(NC(=O)N2CCN(CCSc3ccccc3)CC2)cn1,-0.095
4,CS(=O)(=O)c1ccc(NCc2ccc(F)cc2)cn1,8.08
5,COc1cccc(C(C)N2CCN(S(=O)(=O)c3ccccc3)CC2)c1 (stereo not drawn),5.11
6,O=C(NCCO)Nc1ccc(Br)c(F)c1,1.92
7,N#Cc1cc(S(N)(=O)=O)ccc1N1CCN(c2ccccc2)CC1,-3.54
8,COc1cc(CO)ccc1OCc1nc(C2CC2)no1,6.37
9,O=c1cc(CN(CCO)C2CC2)nc2ccccn12,-1.05
10,CCCN(Cc1cnn(C)c1)S(=O)(=O)c1ccc(F)c(C#N)c1,6.69
11,OCc1cccc(CNCc2cccc3c2OCCO3)c1,4.25
12,CC(O)CN1CCC(CNCc2cn(-c3ccccc3)nn2)CC1 (stereo not drawn),3.31
13,N#Cc1ccnc(N2CCN(C3CCOC3=O)CC2)c1 (stereo not drawn),-1.98
14,Cc1cc(C(=O)NCC(O)CN2CCCC2=O)ccc1F (stereo not drawn),5.24
15,O=C(NC1CCc2cc(Cl)ccc21)C1CCN(C(=O)C2CC2)CC1 (stereo not drawn),-1.43
16,Cc1nc(CN2CCN(CCCc3nc4ccccc4o3)CC2)no1,9.13
17,Cc1noc(C(C)N(C)Cc2ccco2)n1 (stereo not drawn),6.6
18,O=C(NCCc1cccnc1)NC1CCOC2(CCCCC2)C1 (stereo not drawn),-16.3
19,CC(C)N(CCNC(=O)N1CCCC(N(C)C)C1)C1CC1 (stereo not drawn),-0.211
20,COCCC(=O)N1CCC(Nc2ncc(Cl)cn2)CC1,-6.74
21,Cc1ccc(NS(=O)(=O)c2ccc(C#N)cc2)c(CN(C)C)c1,-8.51
22,COc1ccc(Oc2ccc(CNC(=O)C3CCS(=O)(=O)C3)cn2)cc1 (stereo not drawn),-2.22
23,CC(C)N(C)S(=O)(=O)N(C)Cc1cnn(Cc2ccccc2)c1,7.01

row,Compound,cytotoxicity at 10 µM [%]
1,CC(=O)NCCC(=O)NCCCOc1c(C)cccc1C,-4.81
2,CN(C)c1nccc(CNC(=O)NC(C)(C)C)n1,-7.36
3,CCN(CC1CN(Cc2ccccn2)CCO1)c1cccnn1 (stereo not drawn),-6.95
4,CC(=O)Nc1ccc(CN2CCOC2=O)cc1,-6.24
5,CC(C)c1nnc2n1CCN(c1nn3cc(C(C)(C)C)nc3s1)C2,7.44
6,Cc1cccc(NCC(=O)Nc2cc(F)ccc2F)c1C(N)=O,7.53
7,CCN(C(c1cccnc1)c1ccc(F)c(F)c1)S(C)(=O)=O (stereo not drawn),-0.69
8,Cc1cc(N2CCCC2Cn2nc(C)cc2C)n2ncnc2n1 (stereo not drawn),-2.74
9,CCS(=O)(=O)N1CCC(CSc2ccccc2)C1 (stereo not drawn),2.42
10,Cn1nnnc1SCCC(=O)NCC(C)(C)c1ccccc1F,5.68
11,CN(C)C1CN(C(=O)Nc2cccc(OC(F)F)c2)C1,-0.317
12,Cc1cnn(CC2CCCCN2c2ncnc3ccccc23)c1 (stereo not drawn),8.24
13,N#Cc1cnc(NCc2ccc(C(=O)NC3CC3)cc2)c(Cl)c1,-0.18
14,Brc1ccc(C2(CNCc3cc[nH]c3)CCOCC2)cc1,9.17
15,Fc1cccc2[nH]c(CN3CCn4c(nnc4C4CC4)C3)nc12,-5.07
16,O=C(c1c(O)cnc2ccccc12)N1CCN(CC(F)F)CC1,-2.22
17,CC(NC(=O)N1CCN(c2cccs2)CC1)c1ccc(C#N)cc1 (stereo not drawn),11.4
18,O=C(NCC1CCCOC1)c1ccc(-c2cccs2)[nH]c1=O (stereo not drawn),-3.67
19,CN(CC(C)(C)O)C(=O)Nc1ccc(F)c(-n2cccc2)c1,-9.3
20,COc1cccc(CN(C)Cc2ccc(C#N)cc2)c1OC,-8.34
21,CC(=O)N1CCC(C(=O)NCCN2CCCCC2)CC1,-5.04
22,NS(=O)(=O)CCNC(=O)c1ccc(-c2ccc(F)cc2)cc1F,-3.62
23,CC(COc1ccc(F)cc1F)NC(=O)NCCN1CCOCC1 (stereo not drawn),-10.9

row,Compound,cytotoxicity at 10 µM [%]
1,CN(C)C(=O)N1CCCC2(CCN(c3ccsc3)C2=O)C1 (stereo not drawn),-72.5
2,Cc1nc(N(C)C)ncc1C(=O)NCCc1csc(-c2cnccn2)n1,-5
3,COc1cccc(Cn2ncnc2CCSC)c1,-1.22
4,Cc1noc(C)c1CCCNC(=O)C1CCN(C(C)C)CC1,-7.01
5,Cc1cccc(SC2CCN(C(=O)CCNS(C)(=O)=O)CC2)c1,1.2
6,COc1cc(N2C[C@@H](C)[C@](O)(C3CC3)C2)ncn1,-0.714
7,CCCN1CCN(C(=O)Nc2ccccc2Cl)[C@H]2CS(=O)(=O)C[C@H]21,1.54
8,CC(C)NS(=O)(=O)c1cc(C(=O)O)cc(-c2ccccc2CO)c1,0.555
9,COCCNS(=O)(=O)c1cccc2c1CN(C(=O)c1cnccn1)CC2,-0.432
10,Cc1noc(-c2ccc(N3CCCC(C(=O)c4nccn4C)C3)nc2)n1 (stereo not drawn),-6.58
11,COc1ccccc1CNC(=O)CN(C)C(C)c1ccncn1 (stereo not drawn),-4.73
12,CC(C)(O)CCc1ccc(C(=O)NCC2CCCOC2)cc1 (stereo not drawn),0.445
13,Cc1nccn1CCN(C)C(=O)c1cn(-c2ccccc2)nn1,-0.651
14,COc1ccc(N2CCN(C(=O)CCCc3cn[nH]c3)CC2=O)cc1,-9.9
15,CCC(C)N(Cc1ccncc1)Cc1ccc(-n2cccn2)cc1 (stereo not drawn),-48.3
16,CCn1cc(CN2CCN(C)C3(CCC(=O)N(CC4CC4)CC3)C2)cn1 (stereo not drawn),-0.764
17,CC(C)Cn1cncc1CNC1CCSCC1,-4.11
18,Cc1ccccc1C(C(=O)NCCSC(F)(F)F)N(C)C (stereo not drawn),8.25
19,O=C(NCc1ccco1)c1cc(N2CC[C@@H](O)C2)ccn1,-2.93
20,CN(C)C(=O)N1CCN(Cc2ccccc2)[C@@H]2CS(=O)(=O)C[C@@H]21,-12.6
21,CCn1c(CN2CCCC2)nnc1C1CCN(Cc2ccc(C)o2)CC1,-14.8
22,CCOCC(O)CN1CCN(C(=O)c2cccc(OC)c2)CC1 (stereo not drawn),-0.874
23,CC(=O)N1CCCC(C(=O)NCCOc2cc(C)cc(C)c2)C1 (stereo not drawn),-3.43

row,Compound,cytotoxicity at 10 µM [%]
1,CC(C)c1nc(CN2CCOC(Cn3cncn3)C2)cs1 (stereo not drawn),-4.39
2,CCS(=O)(=O)N1CCC(NC(=O)c2ccccc2O)CC1,-7.27
3,Cc1ccc2oc(C(=O)N3CCCC(n4cccn4)C3)cc2n1 (stereo not drawn),-3.89
4,CCn1cc(CN2CCCN(C(=O)c3sccc3OC)CC2)cn1,-5.68
5,CN1CCOC(CNC(=O)Cc2coc(-c3ccccc3)n2)C1 (stereo not drawn),-25.1
6,CN(Cc1ccc(N(C)C)cc1)C(=O)NCc1nnc2n1CCC2,-21
7,Cc1ccc(-c2nc(CN3CCN(C(=O)C4CC4)CC3)cs2)o1,-12.6
8,CS(=O)(=O)c1ccc(CNc2nccc(C(F)(F)F)n2)cc1,-23.2
9,Cc1cnc(C(=O)Nc2cc(F)ccc2OCC2CCCO2)cn1 (stereo not drawn),-4.83
10,O=C(CN1CCCCC1Cn1cncn1)NCc1ccccn1 (stereo not drawn),-4.02
11,Cc1nc(C)c(C(=O)OCCNc2ncccc2C#N)s1,-7.32
12,CNC(=O)[C@@H]1CN(C(=O)C2CCC2)C[C@H]1c1ccnc(N2CCCC2)n1,-3.21
13,COc1cccc(N2C(=O)CC3(CCCNC3)C2=O)c1 (stereo not drawn),1.52
14,Cc1cccc(CN2C(=O)C[C@H]3[C@@H]2CCN3Cc2ccco2)n1,-1.39
15,Oc1cc(C2CCNCC2)nc(-c2ccsc2)n1,4.06
16,Cc1cc(CN2CC[C@H]3C(=O)N(c4ccccc4)CCO[C@H]3C2)no1,-5.59
17,CCS(=O)(=O)N1CC[C@@H]2[C@H](CC1)N(CC(C)C)CCS2(=O)=O,8.4
18,CS(=O)(=O)N[C@@H]1CCO[C@]2(CCN(CC3CCOCC3)C2)C1,-132
19,COc1ccc(C[C@H]2CNCC[C@@H]2OC)cc1,3.11
20,CC(=O)c1cc(CN2C[C@@H]3CC[C@H]2CN(Cc2c(C)noc2C)C3)cs1,-1.43
21,CNc1nc2cn(CCc3ccccc3)c(=O)c-2c[nH]1,7.77
